The structures appear in SMILES notation. Active and inactive are the calls of the source. The rule behind the calls is not given here.

The subject of one test is HL-60. Description: Cytotoxicity against human HL60 cells at 2 mg/mL to 10 ng/mL by MTT assay. The test is classed as functional, cell-based. Summed up: (§1)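 Antiproliferative MTT assay on the human leukemia line HL-60, the human carcinoma line HELA and the KB line. Compounds were tested over 2 mg/mL to 10 ng/mL, in triplicate.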
The subject of the next test is HeLa. Nature of the test: Cytotoxicity against human HeLa cells at 2 mg/mL to 10 ng/mL by MTT assay. Type of test: functional, cell-based. Summed up:
as §1

Turning to `COc1cc([C@@H]2c3c(cc(OC)c(OC)c3OC)C[C@@H]3COC[C@H]32)cc(OC)c1OC`, the result in the test with HL-60 and in the test on HeLa was inactive.

As to `COc1cc([C@@H]2c3c(cc(OC)c(OC)c3OC)[C@H](OC(C)=O)[C@@H]3COC[C@@H]23)cc(OC)c1OC`, the result in the test with HL-60 and in the test with HeLa was inactive.

On to `COc1cc([C@H]2c3c(cc(OC)c(OC)c3OC)C(=O)[C@@H]3COC[C@@H]23)cc(OC)c1OC`, for which the result in the test on HL-60 and in the test with HeLa was inactive.

Consider `COc1ccc([C@@H]2c3c(cc(OC)c(OC)c3OC)C[C@@H]3COC[C@H]32)cc1OC`, for which the result in the test with HL-60 and in the test on HeLa was inactive.
